# High-throughput results from PubChem BioAssay.
# Sampled rows, rich in hits. Any-hit rate of the full collection: about 8.9%.
# Lmaj promast = Leishmania major promastigote growth inhibition. 9% of 200,000 active. inhibition, % at 10 µM. Leishmania major promastigotes, resazurin fluorescence viability; in the data active = inhibition above about 50%;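 also: promastigotes grown with compound for 44 hours at 28 °C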
# Dynein transport = blocks dynein driven cargo transport along microtubules; 3617.4 mouse cells, GR-EGFP nuclear translocation imaging; test concentration mostly 20 µM; stimulated with dexamethasone, 1 µM; active compounds read low; z-score, hits read low; 0.47% of 220,000 active; AID 1381;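 active = plate z-score of nuclear minus cytoplasmic receptor signal below a set negative limit, without overly bright fluorescence or cell loss, cut at about -3.5 in these data, passing the limit was not always enough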;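 also: z-score of nuclear minus cytoplasmic ring GR-EGFP intensity difference per well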
#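 Buffer or medium: Induction medium lacking tetracycline, stripped serum | Also added: Dexamethasone agonist, 1.0 µM final, for 30 min | Timing: 48 h induction, 1 h compound, 30 min dex at 37 °C | Detection: Formaldehyde fixation, Hoechst nuclear stain, 10x automated fluorescence imaging | Measure: Nuclear versus cytoplasmic GR-EGFP signal, averaged per well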
# HSV replic up = HSV replication enhancement; HSV replication augmentation in cells, fold increase; maximum fold increase; 0.005% of 220,000 active; AID 1956; in the data active = maximum fold increase above about 1.5; tested in PC3 cells
# bCat nuc transl = alters nuclear translocation of beta-catenin in HeLa cells. immunofluorescence imaging. nuclear translocation activity, % at 5 µM. 0.3% of 190,000 active;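 active = nuclear translocation activity above 50% at 5 µM, with a well cell count of 50 or more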;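 also: per-cell ratio of nuclear to cytoplasmic median beta-catenin stain intensity; plate controls were DMSO negative control for no effect and GSK-3 inhibitor IX positive control for full effect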
#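 test system = HeLa cells, endogenous beta-catenin | dosing = single 5 µM dose plus 0.02–20 µM confirmation series | times = compound treatment 24 h, 37°C, 5% CO2 | technique = beta-catenin immunofluorescence imaging with DAPI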
# MT stabilizer = microtubule stabilization, imaging screen; HeLa tubulin immunostaining HCS, 24 h; share of cells brighter than vehicle mean+2SD; % tubulin-high responders, % at 10 µM; 0.83% of 200,000 active;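 active = plate Z-score above 3 for both tubulin-high and condensed-nucleus cell shares, with cell loss under 80%, at 10 µM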;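 also: anti alpha tubulin signal scored within the nucleus-defined area of each cell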
# * marks the source's active call; other numbers are inactive results; i = inactive; u = inconclusive; x = not tested or not shown.
SMILES,Lmaj promast,Dynein transport,HSV replic up,bCat nuc transl,MT stabilizer
CCOC(=O)/C(C#N)=C/c1c[nH]c2ccccc12,-1.9,-0.13,i,-0.3,4.1
CC(C)(C)C(=O)Cn1ncc(N2CCCC2)c(Br)c1=O,-1.2,-0.482,i,-1.3,2.1
Cc1noc(C)c1S(=O)(=O)N(CC(=O)N1CCCCCC1)c1ccc(C(C)C)cc1,63.2*,1.59,i,x,1.9
COc1cccc(C(=O)NNC(=O)C(=O)N2CCCCC2)c1,-3.8,-0.0731,i,0.2,1.8
O=C(CCS(=O)(=O)c1ccccc1)Nc1ccccc1N1CCOCC1,-2.4,-0.136,i,0.1,1.1
COc1ccc(NS(=O)(=O)c2cc(NC(=O)C3CC3)ccc2N2CCCCC2)cc1,55.8*,0.173,i,-5.0,5.0
CCCCc1ccc(NC(=S)NCCO)cc1,-0.7,0.4,i,-2.2,2.5
Cc1cc(C(=O)C(C)Sc2cccc[n+]2[O-])c(C)n1-c1ccc(Cl)cc1 (centres undefined),96.6*,0.141,i,-0.2,2.6
COc1ccc(S(=O)(=O)Nc2ccccc2C)cc1,5.0,0.605,i,-6.7,34.8
CN1CCN(c2ccc(NC(=O)c3cccc(OCc4ccccc4)c3)cc2)CC1,100.3*,-1.05,x,-0.7,2.9
COc1ccc(CCn2nnnc2CN2CCN(C(=O)c3ccco3)CC2)cc1OC,-3.2,-0.411,i,-0.5,2.4
Cn1nc(C(F)(F)F)c(-c2cccc(C(F)(F)F)c2)c1NC(=O)c1ccco1,x,-0.41,i,0.4,x
Cc1cc(C(C)(C)C)ccc1OCCCCN1CCCC1,99.3*,-0.686,i,7.7,4.1
O=[N+]([O-])c1cccc(Cl)c1CSc1ccccn1,10.4,0.661,i,1.2,1.2
O=C(c1cnn2c(C(F)(F)F)cc(-c3cccs3)nc12)N1CCN(C(c2ccccc2)c2ccccc2)CC1,97.4*,-0.789,i,-1.2,3.1
COc1ccc(-n2ncc3c(=O)n(CC(=O)N4CCCc5ccccc54)cnc32)cc1,9.5,0.291,i,-0.2,2.5
COc1ccc(C(=O)NNc2ccccc2)cc1,92.0*,0.114,i,7.1,2.3
S=C(NCCCN1CCOCC1)N1CCN(c2nc(-c3ccc(Cl)cc3)cs2)CC1,75.6*,-1.23,i,-1.8,1.6
CC(=O)Nc1ccc(/C=N/NC(=O)c2cc3cc(C)ccc3nc2C)cc1,3.0,0.0585,i,1.2,3.8
Nc1c(C(O)(C(F)(F)F)C(F)(F)F)ccc2ccccc12,99.9*,-0.68,i,-4.4,2.4
O=C(c1ccccc1)c1ccc(OCC(O)CN2CCOCC2)cc1 (centres undefined),11.3,1.69,i,x,5.2
Cn1c(=O)c(C(=O)COC(=O)c2cc(-c3ccco3)nc3ccccc23)c(N)n(Cc2ccccc2)c1=O,98.7*,-0.922,x,x,2.7
N#Cc1c(NCCCO)nc(NCc2ccccc2)c2c1CCN(Cc1ccccc1)C2,58.8*,-0.508,i,7.9,1.9
O=C(Nc1ccccc1)N1CCCC1,96.9*,1.05,i,x,1.3
CCOC(=O)C1=C(O)C(Nc2nc3ccccc3s2)(C(F)(F)F)N=C1C (centres undefined),10.2,0.813,i,-1.3,2.5
SMILES,Lmaj promast,Dynein transport,HSV replic up,bCat nuc transl,MT stabilizer
COc1ccc(OC)c(C2=NNC(=NCc3ccc4c(c3)OCO4)SC2)c1,92.3*,1.04,i,-1.3,1.5
C=CCC(CC=C)(NC(=O)c1cccc(C)c1)c1ccccc1,68.4*,-0.0384,i,x,1.8
C/C(=N\NC(=O)NC1CCCCC1)C1CCCCC1,95.3*,-0.848,i,0.6,3.3
CNC(=O)C1CCN(C(=O)c2ccc(-c3ccccc3)cc2)CC1,-6.0,-0.0668,i,x,1.0
C=C(C)COc1ccc(-c2nc(N)ncc2Oc2ccc(OC)cc2)c(O)c1,1.8,-0.857,x,-2.5,3.0
O=c1oc2ccc(Br)cc2cc1-c1nc2ccccc2o1,0.7,1.99,u,-1.3,6.4
O=C(CSc1nnc(CSc2nc3ccccc3s2)o1)NC1CCCCC1,-6.5,-0.734,i,-2.4,3.6
COC(=O)c1c(NC(=O)CSc2nnc(-c3ccco3)n2Cc2ccccc2)sc(C)c1C,64.8*,-0.142,i,x,1.8
O=C(Nc1nnc(COc2ccc(F)cc2)s1)c1cccs1,-5.0,-0.959,i,0.8,1.0
Cc1onc(-c2c(Cl)cccc2Cl)c1C(=O)N=S(C)(=O)c1ccccc1 (centres undefined),x,-0.216,i,1.6,x
Cc1ccc(S(=O)(=O)NC(CC(=O)N2CCc3ccccc32)c2ccco2)cc1 (centres undefined),17.3,-0.928,i,-3.6,3.3
CCN(CC)S(=O)(=O)c1ccc(-c2cc(C(=O)OC)sc2C(F)(F)F)cc1,x,0.626,i,-3.2,x
Cc1ccc(OCCCC(=O)Nc2nccs2)cc1,0.4,-1.49,i,-0.4,2.7
O=C(NNc1ccccc1)C(=O)NNS(=O)(=O)c1ccc(CCCl)cc1,x,0.785,i,3.3,x
Oc1cnn(-c2ccccc2)c1,5.5,0.423,i,-1.0,6.7
O=C(COC(=O)c1cc(-c2ccccc2)nc2ccccc12)Nc1ccc2c(c1)OCO2,0.6,-0.962,i,-0.3,4.9
CCC(=O)c1cc(F)c(N2CCN(C(=O)c3ccco3)CC2)cc1C,-9.2,-0.398,i,-1.6,1.4
CCOc1ccc(N(CC(=O)Nc2cccc(N(C)S(C)(=O)=O)c2)S(=O)(=O)c2ccccc2)cc1,54.5*,-0.285,i,x,4.1
O=C(/C=C/c1cccs1)NC1CCS(=O)(=O)C1 (centres undefined),-8.4,-0.634,i,0.0,1.7
Cc1ccc(OC(C)C(=O)O)cc1C (centres undefined),-4.3,0.602,i,0.0,3.4
O=C1CCCN1CCCN1C(=O)N[C@@H](Cc2ccccc2)C1=O,-5.3,0.159,i,-6.4,4.4
Cc1ccc(Cn2ccc(=O)c(OCc3c(Cl)cccc3Cl)c2C)cc1,96.8*,0.449,i,x,1.3
Brc1ccccc1-c1nnc(CSc2nncn2-c2ccccc2)o1,98.1*,1.06,i,-1.0,3.5
CCCCN(CC)Cc1ccc(CNC(=S)Nc2cccc(F)c2)o1,77.9*,-0.903,i,-0.7,0.9
Cc1cc(O)c(-c2cc(C(=O)Nc3ccc(S(=O)(=O)N4CCOCC4)cc3)[nH]n2)cc1C,48.0,-0.0201,i,3.5,8.4
Cc1nnc(SCc2c(Cl)cccc2[N+](=O)[O-])s1,80.0*,0.015,i,-2.6,3.8
COc1cccc(CN=c2c([N+](=O)[O-])nn(-c3ccccc3C)n2O)c1,32.8,-1.81,i,2.2,6.9
CCCN1CCN(CCCNC(=S)Nc2ccc3nc(N4CCN(CC)CC4)cc(C)c3c2)CC1,25.6,1.21,i,-2.1,2.7
